According to ChEMBL document CHEMBL1140799, “Novel heterocycle-substituted pyrimidines as inhibitors of NF-kappaB transcription regulation related to TNF-alpha cytokine release” (Bioorg Med Chem Lett, 2008):
The source made the active and inactive calls. The rule behind the calls is not given here.

How the values were obtained:
[1] = target: Glycogen synthase kinase-3 beta (Homo sapiens, UniProt P49841); assay: Inhibition of GSK3-beta
[2] = system: A549; assay: (§1) Inhibition of NF-kappaB-mediated transcriptional activation in human A549 cells; assay type: cell-based
[3] = system: Jurkat; assay: (§2) Inhibition of AP1-mediated transcriptional activation in human Jurkat cells; assay type: cell-based
[4] = as §1; assay type: cell-based
[5] = as §2; assay type: cell-based
[6] = system: THP-1; assay: Inhibition of LPS-induced TNFalpha production in human THP1 cells; assay type: functional, cell-based
How it was run: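 THP-1 monocytes seeded at 1 × 10⁶ cells/mL in 1% FCS medium and left overnight. Compound pretreatment for 1 h, then LPS stimulation for 24 h. TNF-α in supernatants measured by sandwich ELISA. IC50 is the mean of n = 3 repeat experiments, SD given.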

[7] = system: Mus musculus; assay: Inhibition of LPS-induced TNFalpha release in BALB/c mouse at 300 mg/kg relative to […]; assay type: functional
How it was run: (§3)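 Oral dosing of BALB/c mice 30 min before LPS challenge (0.1 mg/kg ip). Serum TNF-α determined 90 min after LPS. BIRB796 (p38 MAP kinase inhibitor) served as reference compound.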

[8] = system: Mus musculus; assay: Inhibition of LPS-induced TNFalpha release in BALB/c mouse at 50 mg/kg; assay type: functional; how it was run: as §3

SMILES	Activity [1]	Activity [3]	IC50 [1]	IC50 [4]	IC50 [5]	also measured
O=C(Nc1n[nH]c2nc(N3CCNCC3)c(F)cc12)C1CC1	inactive	inactive	–	–	–	Activity [2]: inactive
COc1cccc(Nc2nccc(C3=C(c4ccccc4)NN4C=CC=CC34)n2)c1 (configuration not stated)	–	–	0.03 µM	1.9 µM	1.6 µM	–
COc1ccccc1C(=O)N1CCN(c2nc3[nH]nc(NC(=O)C4CC4)c3cc2F)CC1	inactive	inactive	–	13.1 µM	–	–
COCCn1cc(-c2ccnc(Nc3cccc(OC)c3)n2)c2cccnc21	–	inactive	2.2 µM	1.4 µM	–	IC50 [6]: 0.99 µM; inhibition in vivo at 300 mg/kg [7]: 89%
COc1ccccc1N1CCN(c2nc3[nH]nc(NC(=O)C4CC4)c3cc2F)CC1	inactive	inactive	–	10.9 µM	–	Activity [6]: inactive
COCCn1cc(-c2ccnc(Nc3cccc(OC)c3)n2)c2ccccc21	–	inactive	0.14 µM	7.8 µM	–	–
O=C(Nc1n[nH]c2nc(N3CCN(C(=O)c4ccc(F)cc4F)CC3)c(F)cc12)C1CC1	inactive	inactive	–	19.3 µM	–	–
COCCn1cc(-c2ccnc(Nc3ccccc3)n2)c2cccnc21	–	–	1.05 µM	5.6 µM	11.4 µM	–
COc1cccc(Nc2nccc(C3=CNN4C=CC=CC34)n2)c1 (configuration not stated)	–	–	0.1 µM	1 µM	1.8 µM	–
COCCn1cc(-c2ccnc(Nc3ccccc3)n2)c2ccccc21	–	inactive	0.32 µM	10.4 µM	–	–
C1=CC2C(c3ccnc(Nc4ccccc4)n3)=CNN2C=C1 (configuration not stated)	–	–	0.15 µM	0.6 µM	0.9 µM	IC50 [6]: 0.14 µM
Cc1ccc(-n2nc(C(C)(C)C)cc2NC(=O)Nc2ccc(OCCN3CCOCC3)c3ccccc23)cc1 [DORAMAPIMOD]	–	–	–	–	–	inhibition in vivo at 50 mg/kg [8]: 93%
C1=CC2C(c3ccnc(Nc4ccccc4)n3)=C(c3ccccc3)NN2C=C1 (configuration not stated)	–	–	0.06 µM	1.7 µM	0.7 µM	–
O=C(Nc1n[nH]c2nc(N3CCN(S(=O)(=O)c4ccccc4C(F)(F)F)CC3)c(F)cc12)C1CC1	inactive	inactive	–	9.4 µM	–	–
Cc1ccc(Cl)cc1Nc1nccc(C2=CNN3C=CC=CC23)n1 (configuration not stated)	–	–	10.6 µM	4.3 µM	4.9 µM	–
